High-throughput results deposited in PubChem BioAssay by several laboratories.
PostGolgi yeast = growth inhibition of a yeast mutant, post-Golgi transport screen; post-Golgi transport phenotypic cell assay; inhibition, % at 10 µM; actives 0.9% (n = 98,000); AID 739;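 note: yeast cells grown in 1536-well plates; yeast grown about 18 h at 30C before absorbance read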
PostGolgi ctrl = yeast control strain growth, post-Golgi counter-screen. actives 5% (n = 98,000). efflux-deficient yeast background strain, growth absorbance A615, 16 h. inhibition, % at 10 µM
Ecoli tolC = growth inhibitors of E. coli BW25113 tolC mutant. actives 2.2% (n = 65,000). AID 573. OD615. growth inhibition, % at 10 µM (by protocol);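 active = growth inhibition at or above a cutoff equal to the mean over every tested compound plus 3 SD, cut at about 60% in these data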;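 note: growth measured after 20 h incubation at 37 °C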
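Test system: E. coli BW25113 ΔtolC::kan bacteria; incubation: 37 °C, 20 h exposure; medium: LB broth supplemented with 50 µg/mL kanamycin; read-out basis: percent growth inhibition; signal: A615 absorbance measurement; compound: 10 µM final, single dose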
PLAP act = human PLAP activation. P05187. purified PLAP enzyme, luminescent substrate read-out; hits give high values. activation fold at 20 µM. actives 1.2% (n = 96,000). AID 696; in the data active = activation fold above about 2
E coli WT exp = blocks growth of wild type E. coli BW25113; OD600 absorbance; growth inhibition, % at 100 µM; actives 0.15% (n = 98,000);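 active = growth inhibition above about 50% at one test dose, limit read from the data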;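 note: growth measured after 20 h incubation at 37 °C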
HePTP inhibitor = human HePTP phosphatase inhibition; P35236; recombinant HePTP phosphatase activity, OD absorbance; inhibition, % at 20 µM; actives 0.64% (n = 110,000); in the data active = inhibition above about 50%;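 note: plate controls were vehicle for no effect and reference inhibitor for full effect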
Target sequence (P35236 whole entry, looked up): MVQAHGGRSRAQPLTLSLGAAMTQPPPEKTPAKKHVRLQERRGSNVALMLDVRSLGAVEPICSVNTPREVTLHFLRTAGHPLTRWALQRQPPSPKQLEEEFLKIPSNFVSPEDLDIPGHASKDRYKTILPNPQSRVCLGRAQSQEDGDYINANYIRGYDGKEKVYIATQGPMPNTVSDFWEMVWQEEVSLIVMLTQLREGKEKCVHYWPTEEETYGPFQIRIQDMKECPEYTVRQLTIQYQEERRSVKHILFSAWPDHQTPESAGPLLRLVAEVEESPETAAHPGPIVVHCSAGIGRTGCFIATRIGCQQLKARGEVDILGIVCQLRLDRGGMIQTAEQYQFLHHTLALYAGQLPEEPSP
The depositor's hits bear a star. This is a sample that favours compounds with a hit; in the whole collection about 5.4% have one here. Cut-off read from the data, not from the text of the source, unless noted: active = inhibition above about 30%; inactive = the rest.

Results for Cc1cc(SCC#N)n2nc(C)c(-c3ccccc3)c2n1 ?
PostGolgi yeast: 16.5; PostGolgi ctrl: 14.7; Ecoli tolC: 61.4*; PLAP act: 1.3; E coli WT exp: 26.0; HePTP inhibitor: 6.9

What do the screens show for `O=C(NCc1ccc(Cl)cc1)c1ccccc1Oc1ccccc1`?
PostGolgi yeast: -8.3; PostGolgi ctrl: 33.2*; PLAP act: 1.2; E coli WT exp: 0.0

Results for CC(=O)N1CCN(c2ccc(NC(=O)COc3ccc(Cl)cc3Cl)cc2)CC1 ?
PostGolgi yeast: 6.8; PostGolgi ctrl: -4.7; Ecoli tolC: 0.3; PLAP act: 1.3; E coli WT exp: -14.0; HePTP inhibitor: 4.4

What do the screens show for `O=C(c1ccc(-c2ccccc2)cc1)N1CCN(C2CC3CCC2C3)CC1` (stereo unspecified)?
HePTP inhibitor: 71.4*

Results for Cc1nn(Cc2ccc(Cl)cc2)c(C)c1NC(=O)c1noc2c1CCc1ccccc1-2 ?
PostGolgi yeast: -0.8; PostGolgi ctrl: 41.8*; PLAP act: 1; E coli WT exp: -8.0

Results for Nc1nc(SCC(=O)Nc2ccc(Br)cc2F)n[nH]1 ?
PostGolgi yeast: 13.4; PostGolgi ctrl: -2.0; Ecoli tolC: -2.7; PLAP act: 2*; E coli WT exp: 14.0; HePTP inhibitor: 11.2

Results for O=C(Nc1cc(C(F)(F)F)ccc1F)C1CCCC1 ?
PostGolgi yeast: -3.4; PostGolgi ctrl: -2.8; PLAP act: 0.9; E coli WT exp: 5.0

How did C=CCCCC(=O)Nc1nc2ccc(OCC)cc2s1 do in these assays?
HePTP inhibitor: -19.2

What do the screens show for `CCN(C1CCCCC1)S(=O)(=O)c1ccc(C(=O)O)cc1`?
PostGolgi yeast: 5.3; PostGolgi ctrl: -0.1; Ecoli tolC: 4.5; PLAP act: 1.1; E coli WT exp: 1.0; HePTP inhibitor: 1.1

What do the screens show for `CCOC(=O)Cn1c(=O)oc2cc(S(=O)(=O)NCc3ccccn3)ccc21`?
PostGolgi yeast: 3.7; PostGolgi ctrl: 7.7; Ecoli tolC: -9.9; PLAP act: 2*; E coli WT exp: -1.0; HePTP inhibitor: 6.2

What do the screens show for `CC1CCN(c2nc3ccccc3nc2C(C#N)S(=O)(=O)c2ccccc2)CC1` (stereo unspecified)?
Ecoli tolC: 76.4*; HePTP inhibitor: -1.6

What do the screens show for `CC(C)(C)n1nnnc1C(c1cccnc1)N1CCN(c2ccccc2)CC1` (stereo unspecified)?
PostGolgi yeast: 92.5*; PostGolgi ctrl: 76.2*; PLAP act: 1.3; E coli WT exp: 0.0

How did Cc1ccc(-c2nnc(Sc3nc4ccccc4o3)c3ccccc23)cc1 do in these assays?
PostGolgi yeast: -22.4; PostGolgi ctrl: 64.1*; E coli WT exp: -14.0

What do the screens show for `CCCc1cnc(-c2ccc(F)cc2)nc1`?
HePTP inhibitor: 7.0

How did COc1ccccc1/C=C1/SC(=O)N(CNc2ccc(F)cc2)C1=O do in these assays?
HePTP inhibitor: -13.6

What do the screens show for `CC(C)c1ccc(OCC(O)CN2CCN(c3ccccc3)CC2)cc1` (stereo unspecified)?
PostGolgi yeast: 50.9*; PostGolgi ctrl: 62.8*; Ecoli tolC: 54.5; PLAP act: 1.7; E coli WT exp: 0.0; HePTP inhibitor: 4.6

How did CCCc1cc(Nc2c(C)n(C)n(-c3ccccc3)c2=O)n2c(nc3ccccc32)c1C#N do in these assays?
PostGolgi yeast: -4.7; PostGolgi ctrl: -5.3; Ecoli tolC: 8.6; PLAP act: 1.4; E coli WT exp: -5.0; HePTP inhibitor: 0.0

Results for O=C(NCC1COc2ccccc2O1)c1ccc(NC(=O)c2ccco2)cc1 (stereo unspecified) ?
PostGolgi yeast: 3.1; PostGolgi ctrl: 16.9; Ecoli tolC: 18.7; PLAP act: 1; E coli WT exp: -14.0; HePTP inhibitor: 1.1

Results for CCOC(=O)C1CCCN(S(=O)(=O)c2ccc(OC)cc2)C1 (stereo unspecified) ?
PostGolgi yeast: 9.1; PostGolgi ctrl: 12.7; PLAP act: 1.4; E coli WT exp: -2.0

What do the screens show for `Cc1ccccc1N(CC(=O)NCCSC1CCCCC1)S(=O)(=O)c1ccccc1`?
PostGolgi yeast: 1.0; PostGolgi ctrl: 49.4*; PLAP act: 1; E coli WT exp: -17.0

What do the screens show for `CCOC(=O)c1c(-c2ccccc2)csc1NC(=O)CSc1nnnn1C`?
PostGolgi yeast: 2.7; PostGolgi ctrl: 37.9*; Ecoli tolC: 48.8; PLAP act: 1.6; E coli WT exp: -14.0; HePTP inhibitor: 8.9

Results for COc1cc(S(=O)(=O)N2CCN(c3ccccc3F)CC2)ccc1Cl ?
PostGolgi yeast: 0.9; PostGolgi ctrl: 47.9*; Ecoli tolC: 51.8; PLAP act: 0.8; E coli WT exp: -3.0; HePTP inhibitor: 2.2

Results for COc1ccccc1N1CCN(c2ncnc3c2oc2ccccc23)CC1 ?
PostGolgi yeast: 5.6; PostGolgi ctrl: 38.2*; Ecoli tolC: 35.2; PLAP act: 1.3; E coli WT exp: -4.0; HePTP inhibitor: 7.4

How did Cc1ccc(S(=O)(=O)n2cc(-c3ccccc3)c(N)n2)cc1 do in these assays?
PostGolgi yeast: 25.2; PostGolgi ctrl: 25.2; PLAP act: 0.6; E coli WT exp: -8.0

How did CCOC(=O)C1CCCCN1C(=O)CCc1c(C)nc2cc(-c3ccccc3)nn2c1C (stereo unspecified) do in these assays?
PostGolgi yeast: 3.4; PostGolgi ctrl: 77.4*; Ecoli tolC: 16.9; PLAP act: 1.5; E coli WT exp: -4.0; HePTP inhibitor: 6.9

How did COc1cc(OC)cc(C(=O)NCc2nc(-c3ccccc3)no2)c1 do in these assays?
PostGolgi yeast: 5.7; PostGolgi ctrl: -0.6; Ecoli tolC: 2.4; PLAP act: 0.9; E coli WT exp: 1.0; HePTP inhibitor: -2.4

How did CCN(Cc1cc2cccc(C)c2[nH]c1=O)C(=O)c1ccccc1OC do in these assays?
Ecoli tolC: -10.7; PLAP act: 1.1; HePTP inhibitor: 1.9

Results for COC(=O)c1cc(CN2CCN(c3ccccc3C)CC2)ccc1O ?
PostGolgi yeast: -1.4; PostGolgi ctrl: 33.0*; PLAP act: 1.6; E coli WT exp: 3.0

Results for Cc1cc2oc(C(=O)NCc3ccncc3)c(C)c2cc1C ?
PostGolgi yeast: -6.8; PostGolgi ctrl: 36.4*; Ecoli tolC: 32.7; PLAP act: 1.6; E coli WT exp: 4.0; HePTP inhibitor: 4.8

Results for O=C(COc1c(F)c(F)c(C(F)(F)F)c(F)c1F)Nc1ccc(N2CCOCC2)c(Cl)c1 ?
PostGolgi yeast: -2.1; PostGolgi ctrl: 13.8; Ecoli tolC: 100.0*; PLAP act: 1.1; E coli WT exp: -21.0; HePTP inhibitor: 17.9

How did Cc1cc(NC(=O)c2c(F)cccc2F)n(-c2nc3ccccc3[nH]2)n1 do in these assays?
PostGolgi yeast: -0.7; PostGolgi ctrl: 30.0*; PLAP act: 1.2; E coli WT exp: -7.0

How did COc1cccc(CSc2nc3ccccc3cc2C=O)c1 do in these assays?
PostGolgi yeast: 32.5*; PostGolgi ctrl: 51.3*; PLAP act: 1.1; E coli WT exp: -9.0

Results for COC(=O)c1ccc(N=C2S/C(=C\c3cc(C)n(-c4cccnc4)c3C)C(=O)N2C)cc1 ?
PostGolgi yeast: 1.6; PostGolgi ctrl: 32.3*; PLAP act: 1; E coli WT exp: -6.0
